Key:
Type in all cases: ADME, organism-based
Details in all cases: read-out: Drug uptake
[1] = Plasma concentration in mouse at 30 mg/kg, ip after 1 hr; set-up: dose 30 mg/kg, route intraperitoneal
Method in brief: (§1)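 Mice dosed intraperitoneally at 30 mg/kg in a vehicle of 5% ethanol, 5% Tween-80, 5% PEG400 and 85% PBS. Plasma drug concentration measured at set times after injection.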

[2] = Plasma concentration in mouse at 30 mg/kg, po after 1 hr; set-up: dose 30 mg/kg, route oral
[3] = Plasma concentration in mouse at 30 mg/kg, ip after 4 hrs; set-up: dose 30 mg/kg, route intraperitoneal; method in brief: as §1

SMILES | concentration at 1 h [1] [nM] | concentration at 1 h [2] [nM] | concentration at 4 h [3] [nM]
O=C(c1ccccc1NCc1ccc2ncccc2c1)c1n[nH]c2ccccc12 | 2400 | 1800 | –
Cc1ccc2c(c1)c(C(=O)c1ccccc1NCc1ccc3ncccc3c1)cn2C | 2900 | 1800 | 1100

Source: ChEMBL document CHEMBL1155904, “Synthesis and evaluation of heteroaryl-ketone derivatives as a novel class of VEGFR-2 inhibitors” (Bioorg Med Chem Lett, 2008)
